Source: PMC9218293 (Molecular Therapy Oncolytics, 2022)
pIC50: −log10 of the molar value. Like-named read-outs stand apart in the source and are kept apart here.

Tests used:
YUMM1.7P cells = experiment: WST-8 cell viability assay; assay type: cell-based; details: Mus musculus, read-out: IC50 value of vemurafenib for YUMM1.7P cells
Outline: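 Parental mouse melanoma YUMM1.7 cells (BRAF V600E) were grown in DMEM/F12 with 10% fetal bovine serum and 1% penicillin/streptomycin at 37°C, humidified 5% CO₂.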

YUMM1.7R cells = experiment: WST-8 cell viability assay; assay type: cell-based; details: Mus musculus
Outline: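 Resistant YUMM1.7R cells were derived by exposing parental YUMM1.7 cells to vemurafenib for 8–10 weeks, with the concentration escalated from a low (condition 1) or medium (condition 2) start. They were then kept under continuous 5 μM vemurafenib in DMEM/F12 with 10% fetal bovine serum and 1% penicillin/streptomycin at 37°C, 5% CO₂.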

[1] = tested on: TME of YUMM1.7R-derived tumors; experiment: Flow cytometry of tumor-infiltrating immune cells; assay type: in vivo, C57BL/6 mice; details: VEM 20 mg/kg i.p. daily, n = 6
YUMM1.7R-derived tumors = experiment: Syngeneic mouse melanoma model, tumor growth and survival; assay type: in vivo, C57BL/6 mice; details: 20 mg/kg i.p. daily; n = 6 mice/group; Figure 1A
Outline: (§1)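 Tumors were established in C57BL/6 mice (6–8 weeks) by s.c. injection of 3 × 10⁵ YUMM1.7P or YUMM1.7R cells. Daily i.p. vehicle or vemurafenib was given at 20 mg/kg. Tumor size was monitored, n = 6 mice/group, as means ± SEM with two-way ANOVA and Tukey's post hoc test. Mice with tumors >1,500 mm³ were euthanized.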

[2] = tested on: TME of YUMM1.7P-derived tumors; experiment: Flow cytometry of tumor-infiltrating immune cells; assay type: in vivo, C57BL/6 mice; details: VEM 20 mg/kg i.p. daily, n = 6
Outline: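 C57BL/6 mice (6–8 weeks) received 3 × 10⁵ YUMM1.7P cells s.c. Vehicle or vemurafenib was given at 20 mg/kg i.p. daily. Tumors were harvested and dissociated to single cells. Dead cells were excluded with fixable viability dye eFluor 506. Populations were gated as frequencies among live/dead⁻CD45⁺ cells: MDSCs CD45⁺CD11b⁺Gr1⁺, TAMs CD45⁺Gr1⁻CD11b⁺F4/80⁺, CD8⁺ T cells CD45⁺CD3⁺CD8⁺. n = 6 mice/group, means ± SEM.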

[3] = tested on: P-ERK1/2 (Thr202/Tyr204) in YUMM1.7P cells; experiment: Immunoblotting for P-ERK1/2 after vemurafenib; assay type: cell-based, mouse; details: vemurafenib 5 μM, immunoblot, Figure S1C
YUMM1.7P-derived tumors = experiment: Syngeneic mouse melanoma model, tumor growth; assay type: in vivo, C57BL/6 mice; details: 20 mg/kg i.p. daily; n = 6 mice/group; Figure 1A
Outline: as §1

[4] = tested on: P-ERK1/2 (Thr202/Tyr204) in YUMM1.7R cells; experiment: Immunoblotting for P-ERK1/2 after vemurafenib; assay type: cell-based, mouse; details: vemurafenib 5 μM; YUMM1.7R condition 1; immunoblot; Figure S1C

SMILES: CCCS(=O)(=O)Nc1ccc(F)c(C(=O)c2c[nH]c3ncc(-c4ccc(Cl)cc4)cc23)c1F [vemurafenib]
- pIC50 (YUMM1.7P cells): 5.51
- pIC50 (YUMM1.7R cells; read-out: IC50, YUMM1.7R (condition 1)): 4.98
- pIC50 (YUMM1.7R cells; read-out: IC50, YUMM1.7R (condition 2)): 5.02
- frequency of MDSCs ([1]; Figure 1B): reduction
- frequency of TAMs ([1]; Figure 1C): reduction
- frequency of CD8+ T cells ([1]; Figure 1D): failed to increase
- frequency of CD3+CD4+ T cells ([1]; Figure S3): No significant change
- tumor growth (YUMM1.7R-derived tumors): unaffected
- frequency of CD8+ T cells ([2]; CD45+CD3+CD8+, Figure 1D): increased
- frequency of MDSCs ([2]; CD45+CD11b+Gr1+, Figure 1B): significant decrease
- frequency of TAMs ([2]; CD45+Gr1-CD11b+F4/80+, Figure 1C): significant decrease
- frequency of CD3+CD4+ T cells ([2]; Figure S3): No significant change
- ERK phosphorylation [3]: considerable reduction
- inhibition of tumor growth (YUMM1.7P-derived tumors): highly sensitive
- ERK phosphorylation [4]: this reduction was dramatically suppressed
